Experimental data gathered from unrelated publications.
Each line is one published result; the experiments were not run side by side.
Target: Non-receptor tyrosine-protein kinase TNK1 (TNK1, Homo sapiens, UniProt Q13470)
Residues used in one study (Q13470 1-666): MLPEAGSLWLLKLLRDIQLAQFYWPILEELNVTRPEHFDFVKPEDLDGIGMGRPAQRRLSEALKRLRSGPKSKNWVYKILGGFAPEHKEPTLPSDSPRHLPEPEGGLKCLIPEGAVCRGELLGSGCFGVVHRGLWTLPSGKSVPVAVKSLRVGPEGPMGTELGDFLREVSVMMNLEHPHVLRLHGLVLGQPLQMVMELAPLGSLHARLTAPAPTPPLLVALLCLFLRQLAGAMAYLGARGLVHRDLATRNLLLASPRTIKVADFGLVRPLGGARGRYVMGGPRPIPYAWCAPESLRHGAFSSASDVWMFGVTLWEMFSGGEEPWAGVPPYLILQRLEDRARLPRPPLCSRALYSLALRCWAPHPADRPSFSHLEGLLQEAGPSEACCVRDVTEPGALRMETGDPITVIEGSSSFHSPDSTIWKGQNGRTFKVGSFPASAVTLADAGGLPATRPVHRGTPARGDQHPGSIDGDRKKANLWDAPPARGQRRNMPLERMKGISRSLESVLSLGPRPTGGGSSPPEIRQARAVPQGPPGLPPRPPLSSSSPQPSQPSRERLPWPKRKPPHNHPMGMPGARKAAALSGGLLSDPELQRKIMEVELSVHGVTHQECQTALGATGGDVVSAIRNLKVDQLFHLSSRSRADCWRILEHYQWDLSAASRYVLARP

| Compound | test | setting | remaining binding [%] |
| --- | --- | --- | --- |
| Cn1cc(Cl)c2c(Oc3c(F)cc(Nc4cc(Cl)nc(N)n4)cc3F)ccnc21 | cell-free assay, competition with immobilised ligand | 0.1 µM | 100 |
| FC(F)(F)Oc1cccc(-c2cnc3ccc(-c4ccncc4)nn23)c1 | binding, competition with immobilised ligand | 5 µM | 88 |
| N[C@@H]1CCN(c2nccc(-c3cnn4ncccc34)n2)C1 | binding | 1 µM | 100 |
| COc1cc(-c2cn(C3CCc4c(F)cccc4N(CC(F)(F)F)C3=O)nn2)ccc1-n1cnc(C)c1 (stereo not shown) | cell-free assay, competition with immobilised ligand | 1 µM | 100 |
| CN(C)c1nccc(-c2cnn3ncccc23)n1 | binding | 1 µM | 67 |
| Cc1cnc(Nc2ccc(C(=O)N3CCC(N4CCCC4)CC3)cc2)nc1-c1cc2ccccc2s1 | binding, competition with immobilised ligand | 1 µM | 13 |
| F[C@@H]1CCN(c2nccc(-c3cnn4ncccc34)n2)C1 | binding | 1 µM | 87 |
| COc1cnc(Nc2cccc(S(N)(=O)=O)c2)nc1N1CCN(c2ccccc2)C(=O)C1 | binding, competition with immobilised ligand | 1 µM | 100 |
| Cc1noc([C@H]2C[C@@H](c3ccc(C(F)(F)F)cc3)CN(C(=O)N3CCS(=O)(=O)C3)C2)n1 | cell-free assay, competition with immobilised ligand | 1 µM | 100 |
| COc1cnc(Nc2cccc(S(N)(=O)=O)c2)nc1N1CCN(c2ccccc2)CC1 | binding, competition with immobilised ligand | 1 µM | 98 |
| C[C@@H](c1cccc(C#N)c1)n1cc(Cl)cc(C(N)=O)c1=N | cell-free assay, competition with immobilised ligand | 1 µM | 94 |
| CCN1CCN(Cc2ccc(C(=O)Nc3ccc(C)c(Oc4ccc5c(c4)CC(=O)N5)c3)cc2C(F)(F)F)CC1 | binding, competition with immobilised ligand | 1 µM | 100 |
| O=C(c1ccc(Nc2ncc(Cl)c(-c3cc4ccccc4s3)n2)cc1)N1CCC(N2CCCC2)CC1 | binding, competition with immobilised ligand | 1 µM | 15 |
| CN(c1nccc(-c2cnn3ncccc23)n1)C1CC1 | binding | 1 µM | 84 |
| CNC(=O)Nc1ccc2c(c1)CC[C@@]21OC(=O)N(CC(=O)N(Cc2ccc(F)cc2)[C@@H](C)C(F)(F)F)C1=O | cell-free assay, competition with immobilised ligand | 1 µM | 86 |
| O=C(NCC1CCOCC1)c1n[nH]cc1NC(=O)c1c(F)cccc1F | binding, competition with immobilised ligand | 1 µM | 98 |
| C[C@H]1CCN(c2nccc(-c3cnn4ncccc34)n2)C1 | binding | 1 µM | 100 |
| CN1CCN(c2cnc3c(C4CCN(C(=O)c5ccc(OC(F)(F)F)cc5N)CC4)ncnc3c2)CC1 | cell-free assay, competition with immobilised ligand | 1 µM | 100 |
| O=C(c1ccc(Nc2nccc(-c3cc4ccccc4s3)n2)cc1)N1CCC(N2CCCC2)CC1 | binding, competition with immobilised ligand | 1 µM | 27 |
| C[C@@H](c1ccc(-n2cnc3c(N)ncnc32)cc1)N1CCc2nn(C)c(Cc3ccccc3)c2C1=O | binding, competition with immobilised ligand | 0.1 µM | 47 |
| CN(C)c1nccc(-c2cnc3ncccn23)n1 | binding | 1 µM | 100 |
| COc1cc(C(=O)N2CCC(N3CCN(C)CC3)CC2)ccc1Nc1ncc2c(n1)N(C)c1ccccc1C(=O)N2C | binding, competition with immobilised ligand | 10 µM | 2.8 |
